Results on 13 molecules are retold here after PubChem BioAssay.

The nature of test [1]: inhibitors of TNFa-induced NFkB p65 translocation, primary screen, imaging, HUVEC, MLSMR starter and 10KST1 sets (AID 438;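 active means inhibition above 20% together with a positive visual image hit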;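 further: compound added about 3h40 before a 20 min TNFalpha stimulation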;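 on inhibition: signal is the nuclear over cytoplasmic p65 intensity ratio per well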). Conditions: HUVEC TNFa-induced p65 nuclear translocation; cell count: measured here: nuclei count (cytotoxicity indicator), at 2.08 µM; inhibition: at 2 µM, stronger effect = higher value, 0% TNFa-plus-vehicle, 100% no-TNFa wells.
Test [2] in a line: inhibitors of E-selectin induction by TNFa, primary screen, imaging, HUVEC, immunofluorescence, MLSMR starter and 10KST1 sets (AID 487;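 active means visually confirmed hit in the image check and inhibition above 20%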;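 on inhibition: signal is fraction of cell area covered by stained E-selectin grains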;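 on nuclei count: 100% = median nuclei count of all wells on the same plate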). Conditions: HUVEC TNFalpha-induced E-selectin immunofluorescence imaging, at 2 µM; inhibition: stronger effect = higher value; nuclei count: measured here: cell number, toxicity.
Test [3] is described as follows: DUSP6 inhibitors restoring Erk phosphorylation by chemical complementation, primary imaging in DUSP6-transfected HeLa (AID 609;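 active means compounds giving at least 50% inhibition in the cell-based MKP-3 phosphatase rescue imaging test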;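 on inhibition: phospho-Erk level distribution per well compared with pooled transfected vehicle control wells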). Conditions: HeLa MKP-3 transfected, phospho-Erk imaging KS statistic, at 10 µM, cells stimulated with TPA for 15 min.
The target in test [4] is Dual specificity protein phosphatase 6 (Homo sapiens) (UniProt Q16828). The test is described as above. Conditions: HeLa MKP-3 transfected, phospho-Erk imaging KS statistic; at 10 µM; stronger effect = higher value; cells stimulated with TPA for 15 min.
Chain of Dual specificity protein phosphatase 6 (Homo sapiens) (Q16828 whole entry, looked up): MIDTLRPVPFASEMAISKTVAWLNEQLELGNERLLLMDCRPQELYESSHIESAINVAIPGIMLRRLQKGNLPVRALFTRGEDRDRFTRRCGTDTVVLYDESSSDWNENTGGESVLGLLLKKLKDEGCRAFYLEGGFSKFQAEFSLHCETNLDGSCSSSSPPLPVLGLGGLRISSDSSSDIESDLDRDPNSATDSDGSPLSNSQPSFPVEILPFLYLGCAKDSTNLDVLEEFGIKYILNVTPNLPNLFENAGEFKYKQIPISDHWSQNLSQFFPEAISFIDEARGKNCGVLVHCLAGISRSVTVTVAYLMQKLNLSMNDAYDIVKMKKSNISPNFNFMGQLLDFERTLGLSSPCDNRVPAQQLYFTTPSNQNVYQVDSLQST
Test [5] deals with Voltage-gated potassium channel subunit beta-2 (Rattus norvegicus) (UniProt P62483). The test is described as follows: KvBeta enzyme negative modulators, primary screen, biochemical, NADPH fluorescence (AID 622;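 active means fluorescence slope higher than the sample average by over 3 SD, cut at about -0.22 in these data, passing the limit was not always enough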;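 further: slope of raw intensity against log time taken from 70 to 1610 s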). Conditions: recombinant KvBeta, 4-cyanobenzaldehyde reduction, at 10 µM, stronger effect = higher value.
Chain of Voltage-gated potassium channel subunit beta-2 (Rattus norvegicus) (P62483 whole entry, looked up): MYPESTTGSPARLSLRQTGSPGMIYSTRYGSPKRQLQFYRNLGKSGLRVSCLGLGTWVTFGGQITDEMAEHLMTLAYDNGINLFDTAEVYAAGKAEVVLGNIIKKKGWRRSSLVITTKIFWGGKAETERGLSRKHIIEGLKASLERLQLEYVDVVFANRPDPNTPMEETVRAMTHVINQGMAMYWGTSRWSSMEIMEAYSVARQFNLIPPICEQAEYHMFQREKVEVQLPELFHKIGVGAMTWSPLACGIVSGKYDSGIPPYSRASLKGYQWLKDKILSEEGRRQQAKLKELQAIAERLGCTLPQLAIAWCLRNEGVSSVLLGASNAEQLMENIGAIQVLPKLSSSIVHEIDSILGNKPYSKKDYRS
The target is the same in test [6]. Briefly: KvBeta positive modulators, primary screen, biochemical, NADPH fluorescence (AID 623).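 Further: fluorescence intensity change per second fitted from 20 to 320 s.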 Conditions: Recombinant KvBeta, NADPH fluorescence decrease slope, 10 min; at 10 µM; stronger effect = lower value.
Test [7] has as its target Muscarinic acetylcholine receptor M4 (Homo sapiens) (UniProt P08173). The test is described as follows: compounds altering M4/GIRK thallium flux, either direction, primary screen, M4 allosteric agonist project, cell-based, HEK293 M4/GIRK, BTC-AM (AID 625;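 active means fluorescence slope after compound addition differing from the mean of all tested samples at 99.7% confidence, mostly higher but some lower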;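 further: thallium influx through GIRK channels coupled to M4 in HEK293 cells with BTC-AM dye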). Conditions: at 10 µM, actives lie on both sides. In outline: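 Material: HEK293 cells with M4 receptor and GIRK channels; Times: cells overnight at 37 °C, BTC-AM loading 1 h, reads 2 min total; Technique: kinetic BTC-AM fluorescence sampled at 1 Hz, 10 s pre-addition baseline; Read-out basis: slope over 15–24 s of trace normalized to starting intensity; Controls: carbachol positive, DMSO negative.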

Test [8] is described as follows: inhibitors of larval lipid processing in zebrafish, primary screen, whole organism, PED6 fluorescence, gall bladder and intestine (AID 686;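 active means a full or partial loss of lipid-probe fluorescence in the fish gall bladder, intestine or both, judged by eye; inactive means no fluorescence loss, or compound toxic to the fish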;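 further: larvae 5 to 7 days old with five fish per well; signal comes from phospholipase A2 cleavage of quenched PED6 carried via bile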). Conditions: Zebrafish larvae PED6 lipid processing, fluorescence scoring; screened at 20 µM (by protocol). In outline:
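Incubation: overnight exposure of larvae to compound plus PED6 / Test system: live zebrafish larvae aged 5-7 days, whole organism / Amount: 5 larvae per well / Read-out basis: visual per-well fluorescence inhibition score / Signal: visual fluorescence microscopy scoring of gall bladder, gut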

Test [9] can be described thus: inhibitors of Chlamydomonas gravitaxis, primary screen, whole organism, Chlamydomonas reinhardtii, WT vs cilia-less mutant, absorbance, 96-well (AID 463189;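 active means inhibition at or above 50% relative to wild type and mutant plate controls; inactive means inhibition below 50%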;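 further: 0% = wild type cc124 cells in DMSO and 100% = ciliumless bld1 mutant cells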). Conditions: OD600 absorbance, 2 days, at 10 µM, stronger effect = higher value.
Setting [10] is: measured here: cell density z-score.
Setting [11] is: measured here: nuclear c-Myc green intensity z-score.
Setting [12] is: measured here: nuclear pErk red intensity z-score, stronger effect = higher value.

Active and inactive are the calls of the source.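 How the source made its calls, unless noted: active means NADPH fluorescence slope more negative than the mean of all samples by about 3 SD, 99.7% confidence; inactive means the rest.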

Chain of Muscarinic acetylcholine receptor M4 (Homo sapiens) (P08173 whole entry, looked up): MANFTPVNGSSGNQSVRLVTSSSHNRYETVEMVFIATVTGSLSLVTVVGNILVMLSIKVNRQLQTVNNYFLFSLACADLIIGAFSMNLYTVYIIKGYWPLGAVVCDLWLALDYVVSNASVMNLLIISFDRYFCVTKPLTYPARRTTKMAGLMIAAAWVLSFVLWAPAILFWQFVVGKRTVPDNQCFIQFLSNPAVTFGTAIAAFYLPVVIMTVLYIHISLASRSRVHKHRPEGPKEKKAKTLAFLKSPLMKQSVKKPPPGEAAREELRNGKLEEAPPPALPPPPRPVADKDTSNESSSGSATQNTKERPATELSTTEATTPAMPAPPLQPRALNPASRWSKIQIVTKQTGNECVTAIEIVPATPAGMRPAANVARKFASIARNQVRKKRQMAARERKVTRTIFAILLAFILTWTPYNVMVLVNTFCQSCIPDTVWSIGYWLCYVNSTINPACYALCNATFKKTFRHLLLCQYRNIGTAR

Consider `O=C(c1ccc2c3c(cccc13)C(=O)N(O)C2=O)N1CCCCC1`, for which, in test [1], the cell count worked out at 583. The inhibition in test [1] was -6.7% (inactive); in [2] it was 65.6% (active); in test [4], 35.1% (inactive); in test [9] it was 35.8% (inactive). In test [2], this molecule registered a nuclei count of 92.9%. Besides, the z-score in test [3] (setting [10]) was 1.73; in test [3] (setting [11]), -0.867; in [3] (setting [12]), -1.15. Moreover, the figures for the fluorescence slope in test [5] and in [7] were -0.426 (inactive) and 0.00526 (inactive), respectively. Besides, the NADPH fluorescence slope in test [6] is -3.2e-05 (inactive). The molecule was classed as inactive in test [8].

As to `Cc1cc(=O)oc(C)c1C(=O)NCC1CCCO1` (centres undefined), the cell count in test [1] stood at 606. For the same molecule, the inhibition in test [1] is 9.1% (inactive); in [2], -24.6% (inactive); in [4], 5.35% (inactive); in test [9], 5.07% (inactive). This molecule also gave a nuclei count in test [2] of 123%. Moreover, the z-score is 0.0605 in [3] (setting [10]), 0.0774 in [3] (setting [11]) and 0.0396 in [3] (setting [12]). The fluorescence slope in test [5] is -0.441 (inactive); in [7], 0.00527 (inactive). The NADPH fluorescence slope in test [6] is -4.3e-05 (inactive). Further, the outcome in test [8] was inactive.

Regarding `C=CCn1c(=O)c(C(=O)NCCN(CC)CC)c(O)c2ccccc21`, the cell count in test [1] worked out at 560. Also, the inhibition is 0% (inactive) in test [1], -97% (inactive) in [2], 27.8% (inactive) in test [4] and 42.6% (inactive) in test [9]. The nuclei count in test [2] stood at 170%. The z-score in [3] (setting [10]) is 1.11; in [3] (setting [11]), -0.484; in test [3] (setting [12]), 1.3. Besides, the fluorescence slope in test [5] is -0.368 (inactive); in [7] it was 0.00442 (inactive). The NADPH fluorescence slope in [6] is -2.4e-05 (inactive). Moreover, the outcome in test [8] was inactive.

For `CSc1cc(C)nc(N(C)C(C)=O)n1`, the cell count in [1] came out at 672. Besides, the inhibition in [1] was -1.4% (inactive); in test [2], -9.4% (inactive); in [4], 5.35% (inactive); in test [9], -6.47% (inactive). Further, the nuclei count in [2] is 145%. The z-score in test [3] (setting [10]) was -2.7; in test [3] (setting [11]), 1.16; in [3] (setting [12]), 0.496. In addition, the fluorescence slope in test [5] is -0.421 (inactive); in test [7], 0.00511 (inactive). Also, the NADPH fluorescence slope in test [6] is -5.5e-05 (inactive). Also, the molecule was classed as inactive in test [8].

`CNC(=O)CCn1nc(-c2ccccc2)c2ccccc2c1=O`: the cell count in [1] was determined as 737. For the same molecule, the inhibition in test [1] is -2.4% (inactive); in [2], -67.9% (inactive); in [4], 11.4% (inactive); in test [9], 10.7% (inactive). Further, in test [2], the nuclei count came out at 156%. Moreover, the figures for the z-score in test [3] (setting [10]), in test [3] (setting [11]) and in test [3] (setting [12]) were 1.04, -1.35 and -0.0887, respectively. In addition, the fluorescence slope is -0.455 (inactive) in test [5] and 0.00449 (inactive) in test [7]. For the same molecule, in [6], the NADPH fluorescence slope is -2.4e-05 (inactive). In addition, the call in test [8] was inactive.

In the case of `C[n+]1cccc(CNC(=O)/C=N/O)c1`, the cell count in [1] worked out at 621. The inhibition in test [1] was -2.4% (inactive); in test [2] it was -126% (inactive); in test [4], 6.04% (inactive); in [9], -6.73% (inactive). The same molecule displayed a nuclei count in [2] of 158%. For the same molecule, the z-score in test [3] (setting [10]) is -2.05; in test [3] (setting [11]), 3.02; in [3] (setting [12]), 0.751. Moreover, the fluorescence slope is -0.47 (inactive) in [5] and 0.00464 (inactive) in test [7]. Also, the NADPH fluorescence slope in [6] is -3e-05 (inactive). In addition, the outcome in [8] was inactive.

Take `CCOC(=O)/C(C#N)=C1/SC(CCO)C(=O)N1c1ccccc1` (centres undefined): in test [1], the cell count was determined as 541. The inhibition in [1] is -19.2% (inactive); in test [2] it was -6.8% (inactive); in test [4] it was -2.59% (inactive); in test [9] it was -8.39% (inactive). In test [2], this molecule came in with a nuclei count of 122%. Besides, the values for the z-score in test [3] (setting [10]), in test [3] (setting [11]) and in test [3] (setting [12]) were -0.811, 0.0733 and 0.776, respectively. The fluorescence slope was -0.373 (inactive) in test [5] and 0.00516 (inactive) in test [7]. For the same molecule, the NADPH fluorescence slope in test [6] is -2e-05 (inactive). In addition, the molecule was classed as inactive in [8].

Take `Cc1c2c([n+]3n1CCC3)CC(C)(C)CC2=O`: the cell count in [1] was 617. Further, the inhibition in [1] is 10.2% (inactive); in test [2] it was -23.3% (inactive); in test [4], -7.67% (inactive); in test [9], -11.5% (inactive). Further, in test [2], the nuclei count worked out at 121%. Besides, the z-score in test [3] (setting [10]) was -0.832; in [3] (setting [11]), 1.36; in test [3] (setting [12]) it was 0.404. Moreover, the fluorescence slope was -0.443 (inactive) in test [5] and 0.00512 (inactive) in [7]. Moreover, in [6], the NADPH fluorescence slope is -3.2e-05 (inactive). For the same molecule, the result in test [8] was inactive.

Consider `CCCn1c(SCC(N)=O)nc2c(c1=O)C1(CCCC1)Cc1ccccc1-2`, for which, in test [1], the cell count amounted to 555. Also, the inhibition in test [1] is -8% (inactive); in [2], 20.3% (inactive); in test [4], 1.98% (inactive); in test [9], -1.68% (inactive). The same molecule came in with a nuclei count in [2] of 170%. Besides, the z-score was found to be 0.28 in test [3] (setting [10]), 0.545 in [3] (setting [11]) and 0.00156 in test [3] (setting [12]). For the same molecule, the fluorescence slope in test [5] is -0.386 (inactive); in [7] it was 0.00485 (inactive). In [6], the NADPH fluorescence slope was -5.2e-05 (inactive). For the same molecule, the molecule was called inactive in test [8].

For the molecule `CSc1nc2[nH]c3c(c2c2nncn12)CC(C)(C)OC3`, the cell count in test [1] worked out at 554. Further, the inhibition in test [1] was -4.9% (inactive); in test [2] it was -169% (inactive); in test [4], 5.42% (inactive); in [9], -2.07% (inactive). The molecule further showed a nuclei count in [2] of 129%. For the same molecule, the z-score in test [3] (setting [10]) is 0.946; in [3] (setting [11]) it was 0.54; in test [3] (setting [12]) it was -1.06. The fluorescence slope was -0.511 (inactive) in test [5] and 0.00422 (inactive) in [7]. Moreover, the NADPH fluorescence slope in [6] was -8.3e-05 (inactive). In test [8], the result was inactive.

Regarding `COc1ccc(C2CC(c3ccccc3)Nc3nc(N)nn32)cc1` (centres undefined), the cell count in test [1] is 377. Further, the inhibition is 4.8% (inactive) in [1], -29.3% (inactive) in test [2], 1.48% (inactive) in test [4] and -15% (inactive) in [9]. In test [2], this molecule had a nuclei count of 110%. Besides, the figures for the z-score in [3] (setting [10]), in [3] (setting [11]) and in test [3] (setting [12]) were -1.01, -0.362 and -0.446, respectively. The fluorescence slope in test [5] is -0.495 (inactive); in test [7], 0.00558 (inactive). Further, the NADPH fluorescence slope in test [6] is -1.6e-05 (inactive). The molecule was called inactive in test [8].

As to `C=CCNc1nc(N2CCOCC2)c(C#N)c2c1CN(C)CC2`, the cell count in test [1] is 600. Besides, the inhibition is -5.7% (inactive) in [1], -83.6% (inactive) in test [2], 9.07% (inactive) in test [4] and 1.91% (inactive) in test [9]. In test [2], this molecule gave a nuclei count of 138%. Besides, the z-score was 0.63 in test [3] (setting [10]), -0.71 in [3] (setting [11]) and 0.0349 in test [3] (setting [12]). Further, the fluorescence slope in test [5] is -0.417 (inactive); in [7], 0.00406 (inactive). For the same molecule, the NADPH fluorescence slope in test [6] was -9.1e-05 (inactive). For the same molecule, the call in test [8] was inactive.

Consider `O=C(NCCN1CCOCC1)c1ccc(=O)oc1`, for which, in test [1], the cell count was 515. Also, the inhibition in [1] was -7.5% (inactive); in test [2] it was 70.5% (active); in [4], 4.37% (inactive); in [9], -15.9% (inactive). In test [2], the nuclei count amounted to 102%. Moreover, the figures for the z-score in [3] (setting [10]), in test [3] (setting [11]) and in [3] (setting [12]) were 0.12, 1.12 and 0.0878, respectively. The fluorescence slope in [5] was -0.481 (inactive); in [7], 0.0085 (inactive). The NADPH fluorescence slope in [6] was -8.3e-05 (inactive). Moreover, the molecule was called inactive in test [8].

What is called inhibition is the relative decrease from the control value, in per cent.
